Experimental data taken from ChEMBL document CHEMBL1629624, “In vitro and in vivo studies to characterize the clearance mechanism and potential cytochrome P450 interactions of anidulafungin” (Antimicrob Agents Chemother, 2009).

Tests used:
Type in all cases: ADME, organism-based
Plasma [1] = test: Cmax in Sprague-Dawley rat plasma at 5 mg/kg, iv by liquid scintillation counting; design: dose 5 mg/kg, route intravenous; conditions: in vivo
Procedure, shortened: (§1)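 Male Sprague-Dawley rats, single i.v. bolus of [14C]drug. Blood by cardiac puncture from three noncannulated rats killed at each time from 0.25 to 168 h; plasma separated from an aliquot. Radioactivity by liquid scintillation counting. Parameters come from a composite profile of mean values, taking 1 g as equal to 1 ml.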

Plasma [2] = test: Tmax in Sprague-Dawley rat plasma at 5 mg/kg, iv by liquid scintillation counting; design: dose 5 mg/kg, route intravenous; conditions: in vivo; procedure, shortened: as §1
Plasma [3] = test: Half life in Sprague-Dawley rat plasma at 5 mg/kg, iv by liquid scintillation counting; design: dose 5 mg/kg, route intravenous; conditions: in vivo; procedure, shortened: as §1
Plasma [4] = test: Volume of distribution at steady state in Sprague-Dawley rat plasma at 5 mg/kg, iv by liquid scintillation counting; design: dose 5 mg/kg, route intravenous; conditions: in vivo; procedure, shortened: as §1
[5] = Cmax in Sprague-Dawley rat whole blood at 5 mg/kg, iv by liquid scintillation counting; design: dose 5 mg/kg, route intravenous; conditions: in vivo; procedure, shortened: as §1
[6] = Tmax in Sprague-Dawley rat whole blood at 5 mg/kg, iv by liquid scintillation counting; design: dose 5 mg/kg, route intravenous; conditions: in vivo; procedure, shortened: as §1
[7] = Half life in Sprague-Dawley rat whole blood at 5 mg/kg, iv by liquid scintillation counting; design: dose 5 mg/kg, route intravenous; conditions: in vivo; procedure, shortened: as §1
[8] = Volume of distribution at steady state in Sprague-Dawley rat whole blood at 5 mg/kg, iv by liquid scintillation counting; design: dose 5 mg/kg, route intravenous; conditions: in vivo
Procedure, shortened: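 Male Sprague-Dawley rats, single i.v. bolus of [14C]drug, 5 mg/kg. Blood by cardiac puncture from three non-cannulated rats killed at each time from 0.25 to 168 h. Radioactivity counted by liquid scintillation. Noncompartmental parameters taken from a composite profile of mean values per time point, assuming 1 g blood equals 1 ml.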

Plasma [9] = test: Cmax in human plasma at 100 uCi, iv by liquid scintillation counting; design: route intravenous; conditions: in vivo
Procedure, shortened: (§2)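 Nine healthy men, single i.v. infusion of [14C]drug (planned 100 mg/100 μCi, mean delivered 95 μCi) over 100 min. Heparinized blood sampled from 0 to 18 h, then daily through day 10, plus follow-up. Total radioactivity in plasma and whole blood by liquid scintillation counting, reported as mg equivalents. Noncompartmental analysis; values are means (%CV).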

Plasma [10] = test: Tmax in human plasma at 100 uCi, iv by liquid scintillation counting; conditions: in vivo; procedure, shortened: as §2
Plasma [11] = test: Half life in human plasma at 100 uCi, iv by liquid scintillation counting; procedure, shortened: as §2
Plasma [12] = test: Mean residence time in human plasma at 100 uCi, iv by liquid scintillation counting; conditions: in vivo; procedure, shortened: as §2
Plasma [13] = test: Volume of distribution at steady state in human plasma at 100 uCi, iv by liquid scintillation counting; conditions: in vivo
Procedure, shortened: (§3)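 Healthy adult men (n = 9), single i.v. infusion of [14C]drug over 100 min at 1 mg/min. 100 mg/100 μCi was planned; the mean actually given was 88.3 mg and 95 μCi. Heparinized samples drawn from 0 h through day 10 and at follow-up. Total radioactivity in plasma or whole blood counted by liquid scintillation and expressed as mg equivalents. Noncompartmental analysis, given as mean (%CV).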

Plasma [14] = test: Clearance in human plasma at 100 uCi, iv by liquid scintillation counting; conditions: in vivo; procedure, shortened: as §2
[15] = Cmax in human whole blood at 100 uCi, iv by liquid scintillation counting; design: route intravenous; conditions: in vivo; procedure, shortened: as §2
[16] = Tmax in human whole blood at 100 uCi, iv by liquid scintillation counting; conditions: in vivo; procedure, shortened: as §2
[17] = Half life in human whole blood at 100 uCi, iv by liquid scintillation counting; procedure, shortened: as §2
[18] = Mean residence time in human whole blood at 100 uCi, iv by liquid scintillation counting; conditions: in vivo; procedure, shortened: as §2
[19] = Volume of distribution at steady state in human whole blood at 100 uCi, iv by liquid scintillation counting; conditions: in vivo; procedure, shortened: as §3
[20] = Clearance in human whole blood at 100 uCi, iv by liquid scintillation counting; conditions: in vivo; procedure, shortened: as §2
[21] = Drug level in noncannulated Sprague-Dawley rat assessed as radioactive drug recovery in feces at 5 mg/kg, iv after 168 hrs by liquid scintillation counting; design: dose 5 mg/kg, route intravenous; conditions: in vivo
Procedure, shortened: (§4)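 Male Sprague-Dawley rats, single i.v. bolus of [14C]drug. Five bile duct-cannulated rats: bile collected at 0-4, 4-8 and 8-24 h, then every 24 h to 168 h. Three noncannulated rats were killed at 168 h. Urine and feces collected over set intervals; carcass and cage washings taken at sacrifice. Liquid scintillation counting, expressed as percent of dose.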

[22] = Drug level in noncannulated Sprague-Dawley rat assessed as radioactive drug recovery in carcass at 5 mg/kg, iv after 168 hrs by liquid scintillation counting; design: dose 5 mg/kg, route intravenous; conditions: in vivo; procedure, shortened: as §4
[23] = Drug level in bile-duct cannulated Sprague-Dawley rat assessed as radioactive drug recovery in carcass at 5 mg/kg, iv after 168 hrs by liquid scintillation counting; design: dose 5 mg/kg, route intravenous; conditions: in vivo; procedure, shortened: as §4
[24] = Drug level in bile-duct cannulated Sprague-Dawley rat assessed as radioactive drug recovery in bile at 5 mg/kg, iv after 168 hrs by liquid scintillation counting; design: dose 5 mg/kg, route intravenous; conditions: in vivo; procedure, shortened: as §4
[25] = Drug level in bile-duct cannulated Sprague-Dawley rat assessed as radioactive drug recovery in feces at 5 mg/kg, iv after 168 hrs by liquid scintillation counting; design: dose 5 mg/kg, route intravenous; conditions: in vivo; procedure, shortened: as §4
[26] = Drug level in human assessed as radioactive drug recovery in urine at 100 uCi, iv after 216 hrs by liquid scintillation counting; conditions: in vivo
Procedure, shortened: (§5)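 Nine healthy men given a single i.v. infusion of [14C]drug. Urine collected predose, at 0-2, 2-4, 4-8 and 8-24 h, then every 24 h to day 10. Feces collected predose and every 24 h to day 10. Radioactivity measured by liquid scintillation counting and totalled as cumulative percent of dose through 216 h.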

[27] = Drug level in human assessed as radioactive drug recovery in feces at 100 uCi, iv after 216 hrs by liquid scintillation counting; conditions: in vivo; procedure, shortened: as §5
[28] = Drug level in human assessed as radioactive drug recovery in feces at 100 uCi, iv within 216 hrs by liquid scintillation counting; conditions: in vivo; procedure, shortened: as §5

In the case of `CCCCCOc1ccc(-c2ccc(-c3ccc([14C](=O)N[C@H]4C[C@@H](O)[C@@H](O)NC(=O)[C@@H]5[C@@H](O)[C@@H](C)CN5C(=O)[C@H]([C@H](C)O)NC(=O)[C@H]([C@H](O)[C@@H](O)c5ccc(O)cc5)NC(=O)[C@@H]5C[C@@H](O)CN5C(=O)[C@H]([C@H](C)O)NC4=O)cc3)cc2)cc1` [[14C]-ANIDULAFUNGIN], the Cmax (Plasma [1]) is reported as 6.84 ugequiv/ml, the Tmax (Plasma [2]) is reported as 0.25 h and the t1/2 (Plasma [3]) is reported as 52.9 h. It also gave a Vdss (Plasma [4]) of 1.056 L/kg, a Cmax [5] of 11.5 ugequiv/ml and a Tmax [6] of 0.25 h. The t1/2 [7] was 52.1 h, the Vdss [8] was 0.696 L/kg and the Cmax (Plasma [9]) was 3020 ng/mL. It also gave a Tmax (Plasma [10]) of 1.78 h, a t1/2 (Plasma [11]) of 119 h and an MRT (Plasma [12]) of 162 h. The Vdss (Plasma [13]) was 57.6 L, the CL (Plasma [14]) was 0.356 L/h and the Cmax [15] was 3380 ng/mL. For the same molecule, the Tmax [16] was 1.75 h, the t1/2 [17] was 139 h and the MRT [18] was 174 h. For the same molecule, the Vdss [19] was 61.6 L, the CL [20] was 0.356 L/h and the Drug uptake [21] was 77.1%. It also gave a Drug uptake [22] of 23.1%, a Drug uptake [23] of 40.4% and a Drug uptake [24] of 33.9%. It also gave a Drug uptake [25] of 17.1%, a Drug uptake [26] of 0.56% and a Drug uptake [27] of 29.5%. It also gave a Drug uptake [28] of 10%.
